Results pooled from the literature.
Lines come from different studies, so protocols differ.
Target: Serine/threonine-protein kinase 17B (STK17B, Homo sapiens, UniProt O94768)
One construct used (O94768 1-372): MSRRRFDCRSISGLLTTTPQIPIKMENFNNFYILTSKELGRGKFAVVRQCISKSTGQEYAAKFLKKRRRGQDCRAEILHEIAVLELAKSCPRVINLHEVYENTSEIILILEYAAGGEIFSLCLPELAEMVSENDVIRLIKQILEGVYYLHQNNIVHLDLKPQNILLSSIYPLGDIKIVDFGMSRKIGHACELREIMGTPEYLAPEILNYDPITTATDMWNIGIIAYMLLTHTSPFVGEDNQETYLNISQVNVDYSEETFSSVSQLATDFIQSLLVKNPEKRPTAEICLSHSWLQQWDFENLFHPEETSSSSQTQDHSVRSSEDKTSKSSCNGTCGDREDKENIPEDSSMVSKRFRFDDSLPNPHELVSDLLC

| Structure (SMILES) | assay | setting | remaining binding |
| --- | --- | --- | --- |
| CN(CCCC(F)(F)F)c1nccc(-c2cnn3ncccc23)n1 | binding | 1 µM | 100% |
| CCCCN(CCCC)C(=O)CN1C[C@H](c2cc(OC)c3c(c2)OCO3)[C@@H](C(=O)O)[C@@H]1CC(C)(C)CCC | cell-free assay, competition with immobilised ligand | 1 µM | 100% |
| C[C@@H]1CCN(c2nccc(-c3cnn4ncccc34)n2)C1 | binding | 1 µM | 100% |
| FC(F)(F)Oc1cccc(-c2cnc3ccc(-c4ccncc4)nn23)c1 | cell-free assay, competition with immobilised ligand | 5 µM | 85% |
| CS(=O)(=O)c1cc(C2(NC(=O)c3cncc4c3cnn4-c3ccc(F)cc3)CC2)ccn1 | cell-free assay, competition with immobilised ligand | 1 µM | 83% |
| N[C@H]1CCN(c2nccc(-c3cnn4ncccc34)n2)C1 | binding | 1 µM | 100% |
| O=C(NCC1CCOCC1)c1n[nH]cc1NC(=O)c1c(F)cccc1F | binding, competition with immobilised ligand | 1 µM | 91% |
| COc1cnc(Nc2cccc(S(N)(=O)=O)c2)nc1N1CCN(c2ccccc2)CC1 | binding, competition with immobilised ligand | 1 µM | 99% |
| C[C@@H]1CN(c2cc(-c3n[nH]c4ccc(OC5(C)CC5)cc34)ncn2)C[C@H](C)O1 | cell-free assay, competition with immobilised ligand | 0.1 µM | 96% |
| O=C(NCCCN1CCOCC1)c1ccc(Nc2ncc(Cl)c(-c3ccc(Cl)s3)n2)cc1 | binding, competition with immobilised ligand | 1 µM | 0.45% |
| C=CC(=O)N1CCC(C(=O)NCC(=O)N2CCN(c3nc(-c4cnc(N)nc4C(F)F)nc(N4CCOCC4)n3)CC2)CC1 | binding, competition with immobilised ligand | 1 µM | 97% |
| Cc1cnn2ncc(-c3ccnc(N(C)C)n3)c2c1 | binding | 1 µM | 100% |
| CC(C)CC(=O)N1CCc2nc(-c3ccc(Br)cc3)nc(N(C)Cc3ccccc3)c2C1 | cell-free assay, competition with immobilised ligand | 0.1 µM | 91% |
| CC1CCCN1c1nccc(-c2cnn3ncccc23)n1 (stereo not shown) | binding | 1 µM | 100% |
| Cc1noc([C@H]2C[C@@H](c3ccc(C(F)(F)F)cc3)CN(C(=O)N3CCS(=O)(=O)C3)C2)n1 | cell-free assay, competition with immobilised ligand | 1 µM | 100% |
| COc1cnc(Nc2cccc(S(N)(=O)=O)c2)nc1N1CCN(c2ccccc2)C(=O)C1 | binding, competition with immobilised ligand | 1 µM | 89% |
| CCN1CCN(Cc2ccc(C(=O)Nc3ccc(C)c(Oc4ccc5c(c4)CC(=O)N5)c3)cc2C(F)(F)F)CC1 | binding, competition with immobilised ligand | 1 µM | 100% |
| Cc1c(C(=O)O)cc(-c2ccc(C3CCNCC3)cc2)c2ccc(-c3ccc(C(F)(F)F)cc3)cc12 | cell-free assay, competition with immobilised ligand | 1 µM | 100% |
| O=C(c1ccc(Nc2nccc(-c3cc4ccccc4s3)n2)cc1)N1CCC(N2CCCC2)CC1 | binding, competition with immobilised ligand | 1 µM | 0% |
| C[C@@H]1CN(c2cc(-c3nn(C)c4ccc(OC5(C)CC5)cc34)ncn2)C[C@H](C)O1 | cell-free assay, competition with immobilised ligand | 1 µM | 100% |
| CN(C)c1nccc(-c2cnn3ncccc23)n1 | binding | 1 µM | 100% |
| O=C(c1ccc(Nc2ncc(Cl)c(-c3ccc(Cl)s3)n2)cc1)N1CCC(N2CCCC2)CC1 | binding, competition with immobilised ligand | 1 µM | 2.7% |
